According to ChEMBL document CHEMBL1146297, “Synthesis of 2'-paclitaxel methyl 2-glucopyranosyl succinate for specific targeted delivery to cancer cells” (Bioorg Med Chem Lett, 2007):
≈ marks a conversion by molar mass, not a printed value.

Experiments:
[1] = system: MCF7; experiment: Cytotoxicity against human MCF7 cells at 25 ng/mL; assay type: functional
[2] = system: RPTEC; experiment: Cytotoxicity against human RPTEC cells; assay type: cell-based
[3] = system: MCF7; experiment: Cytotoxicity against human MCF7 cells; assay type: functional, cell-based
Method in brief: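 Human MCF-7 breast cancer cells were tested in a panel of eight cancer lines plus RPTEC normal renal epithelial cells, with growth inhibition measured across a concentration range. IC50 is the concentration giving 50% inhibition, taken as the mean of at least three independent experiments with SD under 10%.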

[4] = system: MKN-45; experiment: Cytotoxicity against human MKN45 cells; assay type: functional, cell-based
[5] = Stability in human serum for 4 hrs; assay type: ADME, cell-free; conditions: read-out: Stability
Method in brief: (§1)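 Compound incubated in human serum at 4 µg/mL serum and 37 °C. It was then extracted with dichloromethane, and the remaining intact material was quantified by reverse-phase HPLC on a C18 column. Sampling ran up to 96 h, and stability is expressed as percent remaining.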

[6] = Cytotoxicity against human TW01 cells; assay type: functional, cell-based
[7] = Cytotoxicity against human MES-SA cells; assay type: functional, cell-based
[8] = Half life in human serum; assay type: ADME, cell-free; method in brief: as §1
[9] = system: RPTEC; experiment: Selectivity index, IC50 for TW01 cells to human RPTEC cells; assay type: functional
Method in brief: (§2)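 Selectivity index is the IC50 in the cancer line (MCF-7 or NPC-TW01) divided by the IC50 in normal RPTEC cells. Each IC50 is the mean of at least three independent experiments.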

[10] = system: A498; experiment: Cytotoxicity against human A498 cells; assay type: functional, cell-based
[11] = system: RPTEC; experiment: Selectivity index, IC50 for MCF7 cells to human RPTEC cells; assay type: functional; method in brief: as §2
[12] = system: NCI-H226; experiment: Cytotoxicity against human NCI-H226 cells; assay type: functional, cell-based
[13] = Solubility in water; assay type: physicochemical
[14] = Cytotoxicity against human Hep3B cells; assay type: functional, cell-based, Hep 3B2
[15] = system: HCT-116; experiment: Cytotoxicity against human HCT116 cells; assay type: functional, cell-based

Row | remaining at 4 h [5] [%] | half-life [8] [days] | SMILES | Activity [1] [%] | IC50 [2] [nM] | IC50 [3] [nM] | IC50 [4] [nM] | IC50 [6] [nM] | IC50 [7] [nM] | Ratio IC50 [9] | IC50 [10] [nM] | Ratio IC50 [11] | IC50 [12] [nM] | solubility [13] [µg/mL] | IC50 [14] [nM] | IC50 [15] [nM]
1 | – | – | CC(=O)O[C@H]1C(=O)[C@@]2(C)[C@H]([C@H](OC(=O)c3ccccc3)[C@]3(O)C[C@H](OC(=O)[C@H](OC(=O)CCC(=O)O)[C@@H](NC(=O)c4ccccc4)c4ccccc4)C(C)=C1C3(C)C)[C@]1(OC(C)=O)CO[C@@H]1C[C@@H]2O | 50 | – | – | – | – | – | – | – | – | – | – | – | –
2 | 85 | 2.75 | CO[C@H]1O[C@H](CO)[C@@H](O)[C@@H](O)[C@H]1OC(=O)CCC(=O)O[C@@H](C(=O)O[C@H]1C[C@@]2(O)[C@@H](OC(=O)c3ccccc3)[C@@H]3[C@]4(OC(C)=O)CO[C@@H]4C[C@H](O)[C@@]3(C)C(=O)[C@H](OC(C)=O)C(=C1C)C2(C)C)[C@@H](NC(=O)c1ccccc1)c1ccccc1 | – | 1580 | 0.7 | 14.1 | 7.2 | 9.1 | 0.0046 | 258 | 0.0004 | 114 | 350 (≈ 310 µM) | 60.3 | 25.6
3 | – | – | CC(=O)O[C@H]1C(=O)[C@@]2(C)[C@H]([C@H](OC(=O)c3ccccc3)[C@]3(O)C[C@H](OC(=O)[C@H](O)[C@@H](NC(=O)c4ccccc4)c4ccccc4)C(C)=C1C3(C)C)[C@]1(OC(C)=O)CO[C@@H]1C[C@@H]2O [PACLITAXEL] | – | 0.9 | 0.5 | 0.5 | 0.3 | 0.5 | 0.33 | 61 | 0.56 | 6.8 | < 4 | 5.4 | 0.6
